What was measured:
MIA PaCa-2 = experiment: Growth inhibition of human MIAPaCa2 cells after 48 hrs by SRB assay; format: functional; settings: MIA PaCa-2, 48 h; for CC50: read-out: LC50 (the source's name)
Method in brief: (§1)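 Cells grown in RPMI 1640 with 5% heat-inactivated FCS, 2 mM L-glutamine and antibiotics, 37 °C, 5% CO2. Seeded at 3500–30000 cells/well and left 24 h before dosing. DMSO solutions added at 10-fold dilutions from 100 to 0.01 μM for 48 h. Cells TCA-fixed and SRB-stained, absorbance read at 540 nm; GI50 derived against the time-zero plate.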

MCF7 = experiment: Growth inhibition of human MCF7 cells after 48 hrs by SRB assay; format: functional; settings: MCF7, 48 h; for CC50: read-out: LC50 (the source's name); method in brief: as §1
U-251 = experiment: Growth inhibition of human U251 cells after 48 hrs by SRB assay; format: functional; settings: U-251, 48 h; for CC50: read-out: LC50 (the source's name); method in brief: as §1
HCT-15 = experiment: Growth inhibition of human HCT15 cells after 48 hrs by SRB assay; format: functional; settings: HCT-15, 48 h; for CC50: read-out: LC50 (the source's name); method in brief: as §1
[1] = (§2) Growth inhibition of human HUVEC cells after 48 hrs by SRB assay; format: cell-based; settings: HUVEC cells; method in brief: as §1
HUVEC = experiment: as §2; format: cell-based; settings: huvec, 48 h; method in brief: as §1
SK-HEP1 = experiment: Growth inhibition of human SKHEP1 cells after 48 hrs by SRB assay; format: functional; settings: SK-HEP1, 48 h; for CC50: read-out: LC50 (the source's name); method in brief: as §1
[2] = (§3) Growth inhibition of human NHDF cells after 48 hrs by SRB assay; format: cell-based; settings: NHDF cells; method in brief: as §1
NHDF = experiment: as §3; format: cell-based; settings: nhdf, 48 h; method in brief: as §1
PC-3 = experiment: Growth inhibition of human PC3 cells after 48 hrs by SRB assay; format: functional; settings: PC-3, 48 h; for CC50: read-out: LC50 (the source's name); method in brief: as §1
[3] = Displacement of [3H]1,3-di-otolylguanidine from sigma 2 receptor in rat cerebral cortex membranes; format: cell membranes, Membrane
Method in brief: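 Rat cerebral cortex membranes incubated with 5 nM [3H]DTG plus 300 nM (+)-pentazocine to mask σ1 sites, together with a range of test concentrations, 2 h at 22 °C in Tris-HCl, pH 7.4. Nonspecific binding defined with 10 μM haloperidol.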

IGROV-1 = experiment: Growth inhibition of human IGROV1 cells after 48 hrs by SRB assay; format: functional; settings: IGROV-1, 48 h; for CC50: read-out: LC50 (the source's name); method in brief: as §1
OVCAR-5 = experiment: Growth inhibition of human OVCAR5 cells after 48 hrs by SRB assay; format: functional; settings: OVCAR-5, 48 h; for CC50: read-out: LC50 (the source's name); method in brief: as §1
[4] = Growth inhibition of human MSC cells after 48 hrs by SRB assay; format: cell-based; method in brief: as §1
[5] = target: Sigma non-opioid intracellular receptor 1 (Homo sapiens, UniProt Q99720); experiment: Displacement of [3H]-(+)-pentazocine from sigma 1 receptor in human Jurkat cell membrane; format: cell membranes
Method in brief: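 Jurkat cell membranes incubated with 8 nM [3H](+)-pentazocine and a range of test concentrations for 2 h at 22 °C in Tris-HCl buffer, pH 7.4. Nonspecific binding defined with 10 μM haloperidol. Run in triplicate.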

BXPC-3 = experiment: Growth inhibition of human BxPC3 cells after 48 hrs by SRB assay; format: functional; settings: BXPC-3, 48 h; method in brief: as §1
HCT-116 = experiment: Growth inhibition of human HCT116 cells after 48 hrs by SRB assay; format: functional; settings: HCT-116, 48 h; for CC50: read-out: LC50 (the source's name); method in brief: as §1
[6] = Displacement of [3H]batrachotoxin benzoate from Na+ channel after 60 mins by liquid scintillation counting
Method in brief: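 Na+ channel site 2 binding: vesicle preparation (150−500 μg protein) incubated 60 min with 20−25 nM [3H]BTX-B and 50 μg Leiurius quinquestriatus venom. Buffer was 130 mM choline chloride, 50 mM HEPES/Tris pH 7.4, glucose, MgSO4, KCl, BSA. Filtered on GF/C with cold washes; scintillation counting. Nonspecific binding defined with 250 μM veratridine.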

DU-145 = experiment: Growth inhibition of human DU145 cells after 48 hrs by SRB assay; format: functional; settings: DU-145, 48 h; for CC50: read-out: LC50 (the source's name); method in brief: as §1
HL-60(TB) = experiment: Growth inhibition of human HL-60(TB) cells after 48 hrs by SRB assay; format: functional; settings: HL-60, 48 h; for CC50: read-out: LC50 (the source's name)
Method in brief: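 Cells kept in RPMI 1640 with 5% FCS at 37 °C, 5% CO2, and seeded 24 h before dosing. Compound given from DMSO at 10-fold dilutions, 100 to 0.01 μM, for 48 h. Cells fixed with TCA, stained with SRB, absorbance read at 540 nm. GI50 taken from a time-zero plate.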

Sigma non-opioid intracellular receptor 1, sequence (Q99720 whole entry): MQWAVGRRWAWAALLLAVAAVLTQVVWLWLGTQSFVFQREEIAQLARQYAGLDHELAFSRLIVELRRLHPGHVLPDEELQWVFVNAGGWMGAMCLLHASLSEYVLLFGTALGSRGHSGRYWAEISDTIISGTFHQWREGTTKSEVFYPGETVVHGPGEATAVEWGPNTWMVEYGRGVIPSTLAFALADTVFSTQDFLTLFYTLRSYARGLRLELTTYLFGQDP

Compound | GI50 (MCF7) [µM] | TGI (MCF7) [µM] | CC50 (MCF7) [µM] | GI50 (U-251) [µM] | TGI (U-251) [µM] | CC50 (U-251) [µM] | GI50 (HCT-15) [µM] | TGI (HCT-15) [µM] | CC50 (HCT-15) [µM] | GI50 at 48 h [1] [µM] | LC50 (HUVEC) [µM] | TGI (HUVEC) [µM] | GI50 (SK-HEP1) [µM] | TGI (SK-HEP1) [µM] | GI50 at 48 h [2] [µM] | LC50 (NHDF) [µM] | TGI (NHDF) [µM] | GI50 (BXPC-3) [µM] | LC50 (BXPC-3) [µM] | TGI (BXPC-3) [µM] | also measured
CN1CCN(CCc2ccc(C(c3ccccc3)C34CC5CC(CC(C5)C3)C4)cc2)CC1 (configuration not stated) | 2.77 | 5.7 | 0.0086 | 3.37 | 6.09 | 0.00881 | 4.64 | 8.26 | 0.1 | 3.32 | 9.6 | 6.46 | 3.69 | 6.36 | 4.18 | 100 | 8.07 | 5.76 | 0.1 | 19.9 | GI50 (MIA PaCa-2): 7.5 µM; TGI (MIA PaCa-2): 36 µM; CC50 (MIA PaCa-2): 0.0762 µM; CC50 (SK-HEP1): 0.00902 µM; GI50 (PC-3): 4.57 µM; TGI (PC-3): 9 µM; CC50 (PC-3): 0.0135 µM; IC50 [3]: 0.0801 µM; GI50 (IGROV-1): 4.29 µM; TGI (IGROV-1): 8.93 µM; CC50 (IGROV-1): 0.0136 µM; GI50 (OVCAR-5): 17.4 µM; TGI (OVCAR-5): 29.3 µM; CC50 (OVCAR-5): 0.0624 µM; TGI [4]: 6.39 µM; IC50 [5]: 0.0029 µM
c1ccc(CN2CCN(CCCc3ccc(C(c4ccccc4)C45CC6CC(CC(C6)C4)C5)cc3)CC2)cc1 (configuration not stated) | 6.76 | 61.7 | 0.1 | 36.4 | 79.1 | 0.1 | – | – | – | – | – | – | – | – | 39.5 | 100 | 100 | 36.8 | 0.1 | 100 | IC50 [3]: 0.0283 µM; GI50 (HCT-116): 7.72 µM; TGI (HCT-116): 39.7 µM; CC50 (HCT-116): 0.0829 µM; IC50 [5]: 0.0361 µM; IC50 [6]: 0.0115 µM
CCN1CCN(CCCc2ccc(C(c3ccccc3)C34CC5CC(CC(C5)C3)C4)cc2)CC1 (configuration not stated) | 3.05 | 5.87 | 0.00861 | 4.29 | 6.69 | 0.00909 | 4.09 | 7.64 | 0.0473 | 4.07 | 9.4 | 6.73 | 3.41 | 6.01 | 5.04 | 100 | 36.6 | 5.3 | 0.1 | 10.6 | CC50 (SK-HEP1): 0.00861 µM; GI50 (DU-145): 5.33 µM; TGI (DU-145): 8.5 µM; CC50 (DU-145): 0.0117 µM; GI50 (PC-3): 4.79 µM; TGI (PC-3): 7.84 µM; CC50 (PC-3): 0.0109 µM; GI50 (HCT-116): 3.29 µM; TGI (HCT-116): 5.9 µM; CC50 (HCT-116): 0.00852 µM; TGI [4]: 8.69 µM
CN1CCN(Cc2ccc(C(c3ccccc3)C34CC5CC(CC(C5)C3)C4)cc2)CC1 (configuration not stated) | 2.25 | 5.29 | 0.00833 | 3.62 | 6.55 | 0.00947 | 3.5 | 6.3 | 0.0091 | 4.12 | 100 | 7.3 | 3.35 | 5.97 | 5.12 | 100 | 10.4 | 4.83 | 0.00913 | 6.98 | GI50 (MIA PaCa-2): 3.61 µM; TGI (MIA PaCa-2): 6.34 µM; CC50 (MIA PaCa-2): 0.00906 µM; CC50 (SK-HEP1): 0.00859 µM; GI50 (DU-145): 3.01 µM; TGI (DU-145): 6.41 µM; CC50 (DU-145): 0.00908 µM; GI50 (PC-3): 3.55 µM; TGI (PC-3): 6.25 µM; CC50 (PC-3): 0.0685 µM; IC50 [3]: 0.11 µM; GI50 (OVCAR-5): 5.31 µM; TGI (OVCAR-5): 19.7 µM; CC50 (OVCAR-5): 0.0577 µM; TGI [4]: 4.44 µM; IC50 [5]: 0.0052 µM; GI50 (HL-60(TB)): 0.00463 µM; TGI (HL-60(TB)): 0.00914 µM; CC50 (HL-60(TB)): 0.1 µM
c1ccc(C(c2ccc(CCCN3CCNCC3)cc2)C23CC4CC(CC(C4)C2)C3)cc1 (configuration not stated) | 3.1 | 5.97 | 0.00884 | 3.3 | 5.87 | 0.00844 | 3.15 | 6.13 | 0.00911 | 3.97 | 100 | 7.17 | 3.67 | 6.19 | 4.07 | 9.58 | 6.82 | 3.38 | 0.00944 | 6.41 | CC50 (SK-HEP1): 0.0087 µM; GI50 (DU-145): 2.83 µM; TGI (DU-145): 5.65 µM; CC50 (DU-145): 0.00846 µM; GI50 (PC-3): 3.06 µM; TGI (PC-3): 5.71 µM; CC50 (PC-3): 0.00837 µM; IC50 [3]: 0.461 µM; GI50 (IGROV-1): 3.29 µM; TGI (IGROV-1): 6.34 µM; CC50 (IGROV-1): 0.00939 µM; GI50 (HCT-116): 2.96 µM; TGI (HCT-116): 5.85 µM; CC50 (HCT-116): 0.00874 µM; TGI [4]: 7.28 µM; IC50 [5]: 0.042 µM; GI50 (HL-60(TB)): 0.00301 µM; TGI (HL-60(TB)): 0.00822 µM; CC50 (HL-60(TB)): 0.1 µM; IC50 [6]: > 1 µM
c1ccc(C(c2ccc(CCCN3CCCCC3)cc2)C23CC4CC(CC(C4)C2)C3)cc1 (configuration not stated) | 2.41 | 6.07 | 0.00963 | 4.61 | 7.19 | 0.00977 | 3.89 | 6.78 | 0.00968 | 3.27 | 9.18 | 6.23 | 3.25 | 5.97 | 2.83 | 9.47 | 6.15 | 3.78 | 0.00917 | 6.47 | CC50 (SK-HEP1): 0.00868 µM; GI50 (DU-145): 5.18 µM; TGI (DU-145): 8.17 µM; CC50 (DU-145): 0.0112 µM; GI50 (PC-3): 3.92 µM; TGI (PC-3): 7.32 µM; CC50 (PC-3): 0.0107 µM; IC50 [3]: 0.013 µM; GI50 (HCT-116): 3.37 µM; TGI (HCT-116): 5.99 µM; CC50 (HCT-116): 0.00861 µM; TGI [4]: 1.93 µM; IC50 [5]: 0.0123 µM; IC50 [6]: > 0.1 µM
CCN1CCN(CCc2ccc(C(c3ccccc3)C34CC5CC(CC(C5)C3)C4)cc2)CC1 (configuration not stated) | 3.9 | 8.5 | 0.0971 | 3.54 | 6.19 | 0.00847 | 5.64 | 17.2 | 0.1 | 5.1 | 9.62 | 7.36 | 4.14 | 7.66 | 7.31 | 100 | 83.6 | 8.35 | 0.0898 | 45.2 | GI50 (MIA PaCa-2): 20.9 µM; TGI (MIA PaCa-2): 49.2 µM; CC50 (MIA PaCa-2): 0.0775 µM; CC50 (SK-HEP1): 0.1 µM; GI50 (PC-3): 4.83 µM; TGI (PC-3): 9.53 µM; CC50 (PC-3): 0.0867 µM; GI50 (IGROV-1): 4.49 µM; TGI (IGROV-1): 9.83 µM; CC50 (IGROV-1): 0.0968 µM; GI50 (OVCAR-5): 28.1 µM; TGI (OVCAR-5): 53.8 µM; CC50 (OVCAR-5): 0.0685 µM; TGI [4]: 2.93 µM
